Results from ChEMBL document CHEMBL1138602, “Discovery of sodium 6-[(5-chloro-2-{[(4-chloro-2-fluorophenyl)methyl]oxy}phenyl)methyl]-2-pyridinecarboxylate (GSK269984A) an EP(1) receptor antagonist for the treatment of inflammatory pain” (Bioorg Med Chem Lett, 2009).

Assays:
[1] = Drug level in Landrace pig brain at 0.5 mg/kg/hr administered by infusion for 1 hrs; type: ADME, organism-based, Sus scrofa; settings: intravenous, read-out: Drug uptake
In short: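 Landrace pig given a 1 h infusion; blood and brain concentrations measured in a single animal.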

[2] = Drug level in blood of complete Freund's adjuvant-induced rat inflammatory pain model at 3 mg/kg, po administered after 23 hrs of adjuvant challenge measured after 1 hr; type: ADME, organism-based; parameters: dose 3 mg/kg, route oral; settings: read-out: Drug uptake
In short: (§1)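 CFA rat study: oral doses of 1, 3 or 10 mg/kg given 23 h after intraplantar adjuvant, samples 1 h post-dose. Blood values are the mean from seven animals. Brain values are the mean from three animals.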

[3] = Ratio of drug level in brain to blood of rat at 0.5 mg/kg/hr administered by infusion for 1 hrs; settings: brain and blood, intravenous
[4] = Clearance in Sprague-Dawley rat blood at 1 mg/kg administered by intravenous infusion for 1 hr; type: ADME, organism-based; parameters: dose 1 mg/kg, route intravenous
In short: (§2)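 Intravenous administration as a 1 h infusion of a 1 mg/kg dose. Rats were male Sprague-Dawley; dogs were beagle; monkeys were cynomolgus. Blood clearance, Vss and half-life determined.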

[5] = biological target: Cytochrome P450 2C9 (Homo sapiens, UniProt P11712); test: Inhibition of human CYP2C9; type: ADME
In short: (§3)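 Inhibition of metabolism of fluorometric substrates (Cypex protocol); IC50 values are the mean of three experiments ± standard deviation.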

[6] = Ratio of drug level in brain to blood of Landrace pig at 0.5 mg/kg/hr administered by infusion for 1 hrs; settings: brain and blood, intravenous
[7] = Half life in Sprague-Dawley rat at 1 mg/kg administered by intravenous infusion for 1 hr; type: ADME, organism-based; parameters: dose 1 mg/kg, route intravenous; settings: in vivo; in short: as §2
[8] = Permeability from apical to basolateral side of dog MDCK2 cells over expressing MDR1 after 1 hr; type: ADME, cell-based, Canis lupus familiaris, MDCK-II; settings: MDCK-MDR1, read-out: permeability
In short: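 MDCKII-MDR1 Pgp permeability assay; apical-to-basolateral Pexact permeability in nm/s, with efflux ratio also determined.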

[9] = Solubility in FaSSIF after 0.5 hrs; type: physicochemical
In short: (§4)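 Solubility determined in water, FaSSIF and FeSSIF, all read at the 0.5 h time point.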

[10] = test system: Rattus norvegicus; test: Antianalgesic activity against complete Freund's adjuvant induced inflammatory pain in rat assessed as reversal of hypersensitivity dosed as po bid for 5 days measured after 1 hr on day 5; type: functional
[11] = Oral bioavailability in Beagle dog at 3 mg/kg; type: ADME, organism-based, Canis lupus familiaris; settings: in vivo
In short: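 Single oral dose of 3 mg/kg in 1% (w/v) methylcellulose vehicle. Rats were male Sprague-Dawley; dogs were beagle. Bioavailability (Fpo) determined.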

[12] = biological target: T1, Prostaglandin E2 receptor EP3 subtype (Homo sapiens, UniProt P43115); test: Inhibition of EP3 receptor by FLIPR assay
T1 sequence (P43115 whole entry): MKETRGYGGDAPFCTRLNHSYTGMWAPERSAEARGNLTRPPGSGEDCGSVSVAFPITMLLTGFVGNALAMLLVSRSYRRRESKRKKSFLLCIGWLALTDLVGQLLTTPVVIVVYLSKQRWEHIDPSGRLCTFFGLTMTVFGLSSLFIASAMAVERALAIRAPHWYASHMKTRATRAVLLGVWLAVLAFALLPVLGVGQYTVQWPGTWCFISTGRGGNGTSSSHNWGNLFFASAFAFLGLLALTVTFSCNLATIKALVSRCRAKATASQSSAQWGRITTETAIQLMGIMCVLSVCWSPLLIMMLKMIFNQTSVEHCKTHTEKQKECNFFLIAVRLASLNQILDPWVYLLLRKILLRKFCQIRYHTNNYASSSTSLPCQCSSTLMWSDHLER

[13] = Drug level in rat brain at 0.5 mg/kg/hr administered by infusion for 1 hrs; type: ADME, organism-based; settings: intravenous, read-out: Drug uptake
In short: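 Rat given a 1 h infusion; blood and brain concentrations measured.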

[14] = Solubility in water after 0.5 hrs; type: physicochemical; in short: as §4
[15] = biological target: Cytochrome P450 2D6 (Homo sapiens, UniProt P10635); test: Inhibition of human CYP2D6; type: ADME; in short: as §3
[16] = Intrinsic clearance in cynomolgus monkey hepatocytes measured per gram of liver at 0.15 to 0.2 X 10^6 cells/ml cell density; type: ADME, cell-based, Macaca fascicularis, Hepatocyte
In short: (§5)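 Intrinsic clearance in hepatocytes expressed as mL/min/g liver. Cell densities were 0.15–0.2 × 10^6 cells/mL or 0.54–0.7 × 10^6 cells/mL.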

[17] = biological target: Cytochrome P450 2C19 (Homo sapiens, UniProt P33261); test: Inhibition of human CYP2C19; type: ADME; in short: as §3
[18] = biological target: Prostacyclin receptor (Homo sapiens, UniProt P43119); test: Inhibition of IP receptor
[19] = Drug level in blood of complete Freund's adjuvant-induced rat inflammatory pain model at 10 mg/kg, po administered after 23 hrs of adjuvant challenge measured after 1 hr; type: ADME, organism-based; parameters: dose 10 mg/kg, route oral; settings: read-out: Drug uptake; in short: as §1
[20] = biological target: Prostaglandin E2 receptor EP2 subtype (Homo sapiens, UniProt P43116); test: Inhibition of EP2 receptor
[21] = Drug level in rat blood at 0.5 mg/kg/hr administered by infusion for 12 hrs; type: ADME, organism-based; settings: intravenous, read-out: Drug uptake
In short: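 Steady-state 12 h infusion at 5 mL/kg/h to reach a target dose of 0.5 mg/kg/h; blood and brain concentrations measured. Data are the mean from three animals.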

[22] = test system: Hepatocyte; test: Intrinsic clearance in human hepatocytes measured per gram of liver at 0.54 to 0.7 X 10^6 cells/ml cell density; type: ADME, cell-based; in short: as §5
[23] = test system: MDR1; test: Permeability in dog MDCK2 cells over expressing MDR1 assessed as efflux ratio after 1 hr; settings: MDCK-MDR1
[24] = Half life in cynomolgus monkey at 1 mg/kg administered by intravenous infusion for 1 hr; type: ADME, organism-based, Macaca fascicularis; parameters: dose 1 mg/kg, route intravenous; settings: in vivo; in short: as §2

Sequence of Cytochrome P450 2D6 (P10635 whole entry): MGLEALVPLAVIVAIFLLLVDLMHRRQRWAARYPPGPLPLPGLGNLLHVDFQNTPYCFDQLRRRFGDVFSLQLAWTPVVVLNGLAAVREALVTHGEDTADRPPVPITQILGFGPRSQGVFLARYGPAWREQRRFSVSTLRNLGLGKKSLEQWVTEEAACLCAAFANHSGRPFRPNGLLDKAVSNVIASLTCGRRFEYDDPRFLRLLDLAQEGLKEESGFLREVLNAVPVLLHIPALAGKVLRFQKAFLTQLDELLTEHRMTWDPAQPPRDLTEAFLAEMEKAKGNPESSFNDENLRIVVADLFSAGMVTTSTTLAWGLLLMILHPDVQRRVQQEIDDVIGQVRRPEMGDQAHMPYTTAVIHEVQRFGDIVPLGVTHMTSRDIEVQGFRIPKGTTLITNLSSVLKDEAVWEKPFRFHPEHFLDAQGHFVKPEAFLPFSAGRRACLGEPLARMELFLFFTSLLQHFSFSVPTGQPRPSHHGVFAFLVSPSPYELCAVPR
Sequence of Cytochrome P450 2C9 (P11712 whole entry): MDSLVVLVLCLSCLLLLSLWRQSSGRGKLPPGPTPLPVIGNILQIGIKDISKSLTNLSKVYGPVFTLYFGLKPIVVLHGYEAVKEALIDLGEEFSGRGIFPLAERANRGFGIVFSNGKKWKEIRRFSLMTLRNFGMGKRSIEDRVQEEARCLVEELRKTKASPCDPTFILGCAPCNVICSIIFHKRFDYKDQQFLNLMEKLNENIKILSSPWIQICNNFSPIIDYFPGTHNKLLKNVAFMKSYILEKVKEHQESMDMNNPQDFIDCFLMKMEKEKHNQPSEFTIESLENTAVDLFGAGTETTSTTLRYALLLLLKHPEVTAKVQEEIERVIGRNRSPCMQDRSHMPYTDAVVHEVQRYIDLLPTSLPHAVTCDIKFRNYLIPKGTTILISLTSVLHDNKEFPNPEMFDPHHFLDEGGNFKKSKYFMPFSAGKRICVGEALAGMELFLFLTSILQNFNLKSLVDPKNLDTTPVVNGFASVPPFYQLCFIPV
Sequence of Prostacyclin receptor (P43119 whole entry): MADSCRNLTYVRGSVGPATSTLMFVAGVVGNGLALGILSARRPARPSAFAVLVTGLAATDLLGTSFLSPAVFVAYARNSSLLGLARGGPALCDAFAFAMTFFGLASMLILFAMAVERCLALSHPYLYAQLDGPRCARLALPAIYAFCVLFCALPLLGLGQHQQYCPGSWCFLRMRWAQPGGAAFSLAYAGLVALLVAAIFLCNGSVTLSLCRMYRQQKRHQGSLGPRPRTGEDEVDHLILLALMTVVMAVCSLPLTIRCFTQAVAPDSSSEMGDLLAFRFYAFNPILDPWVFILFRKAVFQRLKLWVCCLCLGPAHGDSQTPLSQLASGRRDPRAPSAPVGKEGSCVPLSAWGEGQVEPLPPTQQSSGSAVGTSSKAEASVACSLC
Sequence of Prostaglandin E2 receptor EP2 subtype (P43116 whole entry, the tested form may be a part): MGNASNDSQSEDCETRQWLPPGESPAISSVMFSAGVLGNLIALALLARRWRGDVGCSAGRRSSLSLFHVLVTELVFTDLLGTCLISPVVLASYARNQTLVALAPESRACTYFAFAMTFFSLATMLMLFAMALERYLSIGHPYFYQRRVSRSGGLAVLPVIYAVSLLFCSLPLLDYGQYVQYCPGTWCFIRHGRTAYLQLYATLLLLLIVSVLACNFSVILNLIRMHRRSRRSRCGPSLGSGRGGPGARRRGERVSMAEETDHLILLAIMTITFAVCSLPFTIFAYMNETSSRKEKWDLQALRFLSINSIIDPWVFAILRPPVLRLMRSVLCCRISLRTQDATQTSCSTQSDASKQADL
Sequence of Cytochrome P450 2C19 (P33261 whole entry): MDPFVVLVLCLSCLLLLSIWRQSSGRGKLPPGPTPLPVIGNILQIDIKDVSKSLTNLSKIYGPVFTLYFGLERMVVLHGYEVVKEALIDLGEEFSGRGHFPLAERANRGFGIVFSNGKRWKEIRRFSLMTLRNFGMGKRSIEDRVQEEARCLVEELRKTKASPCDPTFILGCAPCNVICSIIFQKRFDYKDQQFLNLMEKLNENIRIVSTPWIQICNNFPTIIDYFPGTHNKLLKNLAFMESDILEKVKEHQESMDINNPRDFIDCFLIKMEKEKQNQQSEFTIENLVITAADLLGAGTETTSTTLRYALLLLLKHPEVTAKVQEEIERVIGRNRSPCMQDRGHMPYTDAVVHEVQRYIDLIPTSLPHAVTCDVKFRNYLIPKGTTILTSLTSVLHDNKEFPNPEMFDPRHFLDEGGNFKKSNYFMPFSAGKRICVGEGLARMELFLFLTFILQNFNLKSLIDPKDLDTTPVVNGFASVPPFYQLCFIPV

`O=C([O-])c1cccc(Cc2cc(Cl)ccc2OCc2ccc(Cl)cc2F)n1.[Na+]` showed a concentration at 1 h [1] of 627 nM, a concentration at 1 h [2] of 415 nM and a Kp at 1 h [3] of 0.21. For the same compound, the clearance [4] was 19 mL/min/kg, the IC50 [5] was 8 µM and the Kp at 1 h [6] was 0.27. The half-life [7] was 2.3 h, the Papp A→B at 1 h [8] was 70 ×10⁻⁶ cm/s and the solubility at 0.5 h [9] was 60 µg/mL. For the same compound, the ED50 [10] was 3 mg/kg, the bioavailability [11] was 39% and the pKi [12] was 5.9. For the same compound, the concentration at 1 h [13] was 374 nM, the solubility at 0.5 h [14] was 890 µg/mL and the IC50 [15] was greater than 100 µM. For the same compound, the CL [16] was 4.8 mL/min/g, the IC50 [17] was 85 µM and the IC50 [18] was greater than 1 µM. For the same compound, the concentration at 1 h [19] was 1510 nM, the IC50 [20] was 1.58 µM and the concentration at 12 h [21] was 955 nM. It also gave a CL [22] of 0.7 mL/min/g, an efflux ratio at 1 h [23] of 0.9 and a half-life [24] of 0.6 h.
